One may read the viability as a read-out of living cells in per cent, often relative to untreated cells. A word on the inhibition: it is the drop in the measured response relative to a control, in per cent.

Activity calls are given as the source filed them. Unless noted, no stated cut-off is given here; in the data, active means inhibition above about 31%; inactive means the rest.

A short description of experiment [1]: HUVEC growth inhibition – cell-based, human, primary screen (AID 575;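 active means viability at or below 30% in both replicate assays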;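 further: 100% = median of untreated cell wells with 0.1% DMSO on each plate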). The following applies: HUVEC proliferation, CellTiter-Glo luminescence, 72 h; at 10 µM; stronger effect = lower value. In short, it runs like this:
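System – primary HUVEC, no more than 12 passages · Medium – Low-serum (2% FBS) EBM, supplemented · Times – 72 h exposure, 37 °C, 5% CO2, 30 min RT equilibration · Measured by – luminescent ATP assay · Read-out – % viability relative to median vehicle-well signal on each plate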
In general terms: In ATP-based viability assays light output follows the ATP content of the culture.

Experiment [2] is described as follows: growth inhibitors of H69AR lung tumor, primary screen, human, duplicate replicates (AID 580;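 active means viability at or under a set limit in both replicates, limit being median viability minus 3 SD, cut at about 48% in these data, passing the limit was not always enough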;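 further: 100% = mean luminescence of untreated wells and 0% = no signal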). The following applies: H69AR lung tumor cells viability, ATP luminescence, 72 h; at 10 µM; stronger effect = lower value.
Experiment [3] can be described thus: reversal of MRP1-mediated doxorubicin resistance, pilot screen, H69AR cells, doxorubicin co-treatment (AID 601;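 active means viability loss from added drug above about 55%, and viability with drug at most 40%, in both replicates, limit read from the data, passing the limit was not always enough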). The following applies: CellTiter-Glo, 72 h, at 10 µM; for differential viability (reversal): stronger effect = higher value.
Experiment [4] is described as follows: 384-well plate pilot, post-Golgi transport modulator project, inhibition of yeast transport mutant growth (AID 636). The following applies: absorbance 615 nm, about 18 h, stronger effect = higher value.
The nature of experiment [5]: growth suppression of yeast trafficking mutant, preliminary HTS, modulators of trafficking downstream of Golgi apparatus project, 1536-format plate, OD 615 nm (AID 637; in the data active means inhibition above about 30%). The following applies: yeast transport mutant growth, absorbance 615 nm, 18 h; stronger effect = higher value.
The mark [6] stands for this setting: H69AR cells + 2 uM doxorubicin, measured here: viability with 2 uM doxorubicin, stronger effect = lower value.
[7] abbreviates: H69AR cells, compound alone cytotoxicity.

As for `O=C(CC1CCCCC1)NCc1ccccn1`, the viability in experiment [1] is 92.2% (inactive); in experiment [2] it was 95.8% (inactive); in experiment [3] (setting [6]), 82.9%; in experiment [3] (setting [7]), 95.8%. Besides, in experiment [3] (H69AR cells + 2 uM doxorubicin), the differential viability (reversal) is 12.9% (inactive). For the same compound, the inhibition in experiment [4] was -3.42% (inactive); in experiment [5], -6.67% (inactive).
For the compound `CCCCCC1NC(=O)NC1CCCCCC(=O)O` (stereo not given), the viability in experiment [1] is 98.5% (inactive); in experiment [2], 104% (inactive); in experiment [3] (setting [6]), 89.2%; in experiment [3] (setting [7]), 104%. The differential viability (reversal) in experiment [3] (H69AR cells + 2 uM doxorubicin) is 14.3% (inactive). Besides, the inhibition in experiment [4] is -0.91% (inactive); in experiment [5] it was -2.22% (inactive).
In the case of `COc1ccccc1N1CCN(C(=O)C2CC=CCC2C(=O)O)CC1` (stereo not given), the viability in experiment [1] is 97.3% (inactive); in experiment [2], 93.1% (inactive); in experiment [3] (setting [6]), 86.5%; in experiment [3] (setting [7]) it was 93.1%. For the same compound, the differential viability (reversal) in experiment [3] (H69AR cells + 2 uM doxorubicin) was 6.56% (inactive). Further, the inhibition in experiment [4] is -4.61% (inactive); in experiment [5], 2.54% (inactive).
For the compound `Cc1cccc(NC(=O)CCn2ccnc2C)c1`, the viability in experiment [1] was 98.8% (inactive); in experiment [2], 92.3% (inactive); in experiment [3] (setting [6]), 88.4%; in experiment [3] (setting [7]) it was 92.3%. Further, in experiment [3] (H69AR cells + 2 uM doxorubicin), the differential viability (reversal) is 3.98% (inactive). The inhibition in experiment [4] is -1.95% (inactive); in experiment [5] it was 0.79% (inactive).
As to `Cc1cc(C(=O)Nc2cc(C)n(Cc3ccc(Cl)cc3)n2)no1`, the viability in experiment [1] is 102% (inactive); in experiment [2], 94.5% (inactive); in experiment [3] (setting [6]), 92.1%; in experiment [3] (setting [7]), 94.5%. Also, the differential viability (reversal) in experiment [3] (H69AR cells + 2 uM doxorubicin) was 2.41% (inactive). Moreover, the inhibition in experiment [4] was 1.97% (inactive); in experiment [5], -6.51% (inactive).
With `CCOC(=O)C1CCCN(S(=O)(=O)c2cccs2)C1` (stereo not given), the viability was 110% (inactive) in experiment [1], 109% (inactive) in experiment [2], 96.7% in experiment [3] (setting [6]) and 109% in experiment [3] (setting [7]). Also, the differential viability (reversal) in experiment [3] (H69AR cells + 2 uM doxorubicin) was 12.7% (inactive). The inhibition in experiment [4] was 0.66% (inactive); in experiment [5] it was -6.03% (inactive).
Consider `Cc1cc(C)n(CCCNC(=O)c2ccc(S(=O)(=O)NCc3ccco3)cc2)n1`, for which the viability in experiment [1] is 97.6% (inactive); in experiment [2], 94.2% (inactive); in experiment [3] (setting [6]) it was 86.9%; in experiment [3] (setting [7]), 94.2%. For the same compound, the differential viability (reversal) in experiment [3] (H69AR cells + 2 uM doxorubicin) was 7.31% (inactive). In addition, the inhibition in experiment [4] is -3.77% (inactive); in experiment [5] it was 3.17% (inactive).
Regarding `CN(CC(=O)Nc1ccncc1)S(=O)(=O)c1ccccc1`, the viability is 110% (inactive) in experiment [1], 95.8% (inactive) in experiment [2], 83.9% in experiment [3] (setting [6]) and 95.8% in experiment [3] (setting [7]). In addition, the differential viability (reversal) in experiment [3] (H69AR cells + 2 uM doxorubicin) is 11.9% (inactive). In addition, the inhibition in experiment [4] was -7.63% (inactive); in experiment [5], -0.63% (inactive).
`O=c1cc(CSc2nnc(COc3ccc(Cl)cc3)o2)c2ccccc2[nH]1`: the viability in experiment [1] is 86.8% (inactive); in experiment [2], 90.2% (inactive); in experiment [3] (setting [6]), 92.9%; in experiment [3] (setting [7]) it was 90.2%. Moreover, the differential viability (reversal) in experiment [3] (H69AR cells + 2 uM doxorubicin) was -2.67% (inactive). The inhibition is -2.11% (inactive) in experiment [4] and -6.67% (inactive) in experiment [5].
As for `CC(=O)Nc1ccc(S(=O)(=O)N2CCN(Cc3ccncc3)CC2)cc1`, the viability in experiment [1] is 90.7% (inactive); in experiment [2], 109% (inactive); in experiment [3] (setting [6]), 90.5%; in experiment [3] (setting [7]), 109%. Moreover, the differential viability (reversal) in experiment [3] (H69AR cells + 2 uM doxorubicin) is 18.1% (inactive). Further, the inhibition is -5.13% (inactive) in experiment [4] and 1.59% (inactive) in experiment [5].
With `COC(=O)c1ccc(C2CC(=O)Nc3cc(OC)c(OC)c(OC)c32)cc1` (stereo not given), the viability in experiment [1] is 83.6% (inactive); in experiment [2], 89.4% (inactive); in experiment [3] (setting [6]) it was 77.8%; in experiment [3] (setting [7]) it was 89.4%. Besides, in experiment [3] (H69AR cells + 2 uM doxorubicin), the differential viability (reversal) is 11.6% (inactive). For the same compound, the inhibition is -3.47% (inactive) in experiment [4] and 0.63% (inactive) in experiment [5].
`CSc1ccccc1NS(=O)(=O)c1ccccc1`: the viability is 101% (inactive) in experiment [1], 102% (inactive) in experiment [2], 90.8% in experiment [3] (setting [6]) and 102% in experiment [3] (setting [7]). Also, in experiment [3] (H69AR cells + 2 uM doxorubicin), the differential viability (reversal) was 10.8% (inactive). Moreover, the values for the inhibition in experiment [4] and in experiment [5] were -4.61% (inactive) and 0% (inactive), respectively.
Turning to `O=C(Cc1ccsc1-c1ccccc1)NO`, the viability was 72.8% (inactive) in experiment [1], 1.73% (active) in experiment [2], 1.39% in experiment [3] (setting [6]) and 1.73% in experiment [3] (setting [7]). Also, the differential viability (reversal) in experiment [3] (H69AR cells + 2 uM doxorubicin) is 0.35% (inactive). The inhibition in experiment [4] is -3.82% (inactive); in experiment [5], 4.29% (inactive).
Turning to `Cc1ccc(C)c(Cn2c(=O)n(CCC(=O)NCc3ccco3)c(=O)c3sccc32)c1`, the viability in experiment [1] is 74.6% (inactive); in experiment [2], 87.7% (inactive); in experiment [3] (setting [6]), 87.7%; in experiment [3] (setting [7]) it was 87.7%. Moreover, the differential viability (reversal) in experiment [3] (H69AR cells + 2 uM doxorubicin) is -0.04% (inactive). Further, the inhibition is -2.86% (inactive) in experiment [4] and -0.63% (inactive) in experiment [5].
For `CC1CCN(CCC(=O)Nc2ccc(Br)cc2)CC1`, the viability was 88.6% (inactive) in experiment [1], 89.2% (inactive) in experiment [2], 80.4% in experiment [3] (setting [6]) and 89.2% in experiment [3] (setting [7]). Moreover, in experiment [3] (H69AR cells + 2 uM doxorubicin), the differential viability (reversal) was 8.88% (inactive). The results for the inhibition in experiment [4] and in experiment [5] were -4.47% (inactive) and 0.32% (inactive), respectively.
On to `Cc1c(O)c(CN2CCCC(C)C2)cc2c3c(c(=O)oc12)CCC3` (stereo not given), for which the viability in experiment [1] was 93.3% (inactive); in experiment [2], 83.1% (inactive); in experiment [3] (setting [6]), 86.1%; in experiment [3] (setting [7]) it was 83.1%. In experiment [3] (H69AR cells + 2 uM doxorubicin), the differential viability (reversal) is -2.96% (inactive). Moreover, the inhibition in experiment [4] was -6.97% (inactive); in experiment [5], -2.38% (inactive).
Regarding `C1=CC2CC1CC2CN1CCN(c2ccccc2)CC1` (stereo not given), the viability in experiment [1] is 97.7% (inactive); in experiment [2], 91.8% (inactive); in experiment [3] (setting [6]) it was 94.8%; in experiment [3] (setting [7]), 91.8%. The differential viability (reversal) in experiment [3] (H69AR cells + 2 uM doxorubicin) was -2.94% (inactive). Moreover, the inhibition was 1.45% (inactive) in experiment [4] and -1.27% (inactive) in experiment [5].
As for `CN1/C(=C\C(=O)Nc2cccnc2)c2ccccc2CC1(C)C`, the viability in experiment [1] was 99.3% (inactive); in experiment [2], 86.5% (inactive); in experiment [3] (setting [6]) it was 90.6%; in experiment [3] (setting [7]), 86.5%. Further, in experiment [3] (H69AR cells + 2 uM doxorubicin), the differential viability (reversal) was -4.08% (inactive). Also, the inhibition was -4.4% (inactive) in experiment [4] and -0.95% (inactive) in experiment [5].
In the case of `O=C(c1cc(-c2cccs2)on1)N1CCc2ccccc2C1`, the viability in experiment [1] is 103% (inactive); in experiment [2] it was 104% (inactive); in experiment [3] (setting [6]) it was 81.8%; in experiment [3] (setting [7]), 104%. The differential viability (reversal) in experiment [3] (H69AR cells + 2 uM doxorubicin) is 21.8% (inactive). The figures for the inhibition in experiment [4] and in experiment [5] were -2.24% (inactive) and -0.48% (inactive), respectively.
On to `CC1CN(c2nc3ccccc3nc2C(C#N)C(=O)NCc2ccc3c(c2)OCO3)CC(C)O1` (stereo not given), for which the viability in experiment [1] is 84.6% (inactive); in experiment [2] it was 91.2% (inactive); in experiment [3] (setting [6]), 96.6%; in experiment [3] (setting [7]) it was 91.2%. Further, the differential viability (reversal) in experiment [3] (H69AR cells + 2 uM doxorubicin) was -5.39% (inactive). For the same compound, the results for the inhibition in experiment [4] and in experiment [5] were -4.93% (inactive) and 4.76% (inactive), respectively.

The record behind these values is PubChem BioAssay.
